Measurements as given in ChEMBL document CHEMBL1629526, “4-[1-(Substituted aryl/alkyl carbonyl)-benzoimidazol-2-yl]-benzenesulfonic acids: synthesis, antimicrobial activity, QSAR studies, and antiviral evaluation” (Eur J Med Chem, 2010).
Converted amounts (≈) assume the structure as drawn.

What was measured:
Escherichia coli = experiment: Antimicrobial activity against Escherichia coli after 24 hrs by tube dilution method; format: functional
Human alphaherpesvirus 1 [1] = experiment: Antiviral activity against thymidine kinase deficient acyclovir-resistant Herpes simplex virus 1 KOS infected in HEL cells assessed as inhibition of virus induced cytopathicity after 2 to 4 days by MTS assay; format: functional, organism-based; details: Human alphaherpesvirus 1, KOS
Punta Toro virus = experiment: Antiviral activity against Punta Toro virus infected in african green monkey Vero cells assessed as inhibition of virus induced cytopathicity after 2 to 4 days by MTS assay; format: functional, organism-based
Coxsackievirus B4 [2] = experiment: Antiviral activity against coxsackievirus B4 infected in human HeLa cells assessed as inhibition of virus induced cytopathicity after 2 to 4 days by MTS assay; format: functional, organism-based; details: Enterovirus B
Aspergillus niger = experiment: Antimicrobial activity against Aspergillus niger after 7 days by tube dilution method; format: functional; details: 168 h
[3] = system: Respiratory syncytial virus; experiment: Antiviral activity against Respiratory syncytial virus infected in human HeLa cells assessed as inhibition of virus induced cytopathicity by visual scoring of CPE; format: functional, organism-based
[4] = Cytotoxicity against MDCK cells assessed as altered cell morphology; format: cell-based, Canis lupus familiaris; details: dog
Procedure, shortened: (§1)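 Uninfected cell cultures run alongside the antiviral assays, exposed to serial compound dilutions and incubated at 37 °C for 2–4 days. Toxicity was scored microscopically and reported as the minimum cytotoxic concentration (MCC), the lowest concentration causing a detectable change in normal cell morphology.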

Candida albicans = experiment: Antimicrobial activity against Candida albicans after 48 hrs by tube dilution method; format: functional
Staphylococcus aureus = experiment: Antimicrobial activity against Staphylococcus aureus after 24 hrs by tube dilution method; format: functional
[5] = Cytotoxicity against human HEL cells assessed as altered cell morphology; format: cell-based; procedure, shortened: as §1
[6] = Cytotoxicity against human HeLa cells assessed as altered cell morphology; format: cell-based; procedure, shortened: as §1
Bacillus subtilis = experiment: Antimicrobial activity against Bacillus subtilis after 24 hrs by tube dilution method; format: functional
Procedure, shortened: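 Serial dilutions in double-strength nutrient broth (I.P.) with ciprofloxacin as reference, tube dilution, incubated 37 °C for 24 h. MIC is the lowest concentration that inhibited growth.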

Influenza A virus [7] = experiment: Antiviral activity against Influenza A H3N2 virus subtype infected in MDCK cells assessed as inhibition of virus induced cytopathicity after 2 to 4 days by MTS assay; format: functional, organism-based
[8] = system: Respiratory syncytial virus; experiment: Antiviral activity against Respiratory syncytial virus infected in human HeLa cells assessed as inhibition of virus induced cytopathicity after 2 to 4 days by MTS assay; format: functional, organism-based
[9] = system: Vesicular stomatitis virus; experiment: Antiviral activity against Vesicular stomatitis virus infected in HEL cells assessed as inhibition of virus induced cytopathicity after 2 to 4 days by MTS assay; format: functional, organism-based
Coxsackievirus B4 [10] = experiment: Antiviral activity against Coxsackie virus B4 infected in african green monkey Vero cells assessed as inhibition of virus induced cytopathicity after 2 to 4 days by MTS assay; format: functional, organism-based; details: Enterovirus B
Vaccinia virus = experiment: Antiviral activity against Vaccinia virus infected in HEL cells assessed as inhibition of virus induced cytopathicity after 2 to 4 days by MTS assay; format: functional, organism-based; details: Orthopoxvirus vaccinia
Coxsackievirus B4 [11] = experiment: Antiviral activity against coxsackievirus B4 infected in human HeLa cells assessed as inhibition of virus induced cytopathicity by visual scoring of CPE; format: functional, organism-based; details: Enterovirus B
Human respirovirus 3 = experiment: Antiviral activity against parainfluenza-3 virus infected in african green monkey Vero cells assessed as inhibition of virus induced cytopathicity after 2 to 4 days by MTS assay; format: functional, organism-based; details: Human respirovirus 3, Vero
MDCK = experiment: Cytotoxicity against MDCK cells assessed as cell viability by MTS assay; format: cell-based, Canis lupus familiaris; details: dog, mdck
Procedure, shortened: (§2)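 Uninfected cultures were run in parallel with the antiviral assays. Viability was read by colorimetric formazan MTS assay.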

[12] = Cytotoxicity against african green monkey Vero cells assessed as altered cell morphology; format: cell-based; details: chlorocebus sabaeus; procedure, shortened: as §1
[13] = system: Mammalian orthoreovirus 1; experiment: Antiviral activity against Reovirus 1 virus infected in african green monkey Vero cells assessed as inhibition of virus induced cytopathicity after 2 to 4 days by MTS assay; format: functional, organism-based; details: Mammalian orthoreovirus 1, Vero
Sindbis virus = experiment: Antiviral activity against Sindbis virus infected in african green monkey Vero cells assessed as inhibition of virus induced cytopathicity after 2 to 4 days by MTS assay; format: functional, organism-based
Felid alphaherpesvirus 1 = experiment: Antiviral activity against Feline herpesvirus 1 infected in cat CRFK cells assessed as inhibition of virus induced cytopathicity after 2 to 4 days by MTS assay; format: functional, organism-based; details: Felid alphaherpesvirus 1, CRFK
Influenza B virus [14] = experiment: Antiviral activity against Influenza B virus infected in MDCK cells assessed as inhibition of virus induced cytopathicity by visual scoring of CPE; format: functional, organism-based
[15] = Cytotoxicity against cat CRFK cells assessed as cell viability by MTS assay; format: cell-based, Felis catus; details: crfk; procedure, shortened: as §2
Feline coronavirus = experiment: Antiviral activity against Feline coronavirus infected in cat CRFK cells assessed as inhibition of virus induced cytopathicity after 2 to 4 days by MTS assay; format: functional, organism-based; details: Alphacoronavirus 1, CRFK
[16] = system: Vesicular stomatitis virus; experiment: Antiviral activity against Vesicular stomatitis virus infected in human HeLa cells assessed as inhibition of virus induced cytopathicity by visual scoring of CPE; format: functional, organism-based
Human alphaherpesvirus 2 = experiment: Antiviral activity against Herpes simplex virus 2 G infected in HEL cells assessed as inhibition of virus induced cytopathicity after 2 to 4 days by MTS assay; format: functional, organism-based; details: Human alphaherpesvirus 2, strain G
[17] = system: Vesicular stomatitis virus; experiment: Antiviral activity against Vesicular stomatitis virus infected in human HeLa cells assessed as inhibition of virus induced cytopathicity after 2 to 4 days by MTS assay; format: functional, organism-based
HeLa = experiment: Cytotoxicity against human HeLa cells assessed as cell viability by MTS assay; format: cell-based; details: hela; procedure, shortened: as §2
Human alphaherpesvirus 1 [18] = experiment: Antiviral activity against Herpes simplex virus 1 KOS infected in HEL cells assessed as inhibition of virus induced cytopathicity after 2 to 4 days by MTS assay; format: functional, organism-based; details: Human alphaherpesvirus 1, KOS
Influenza B virus [19] = experiment: Antiviral activity against Influenza B virus infected in MDCK cells assessed as inhibition of virus induced cytopathicity after 2 to 4 days by MTS assay; format: functional, organism-based
Influenza A virus [20] = experiment: Antiviral activity against Influenza A H3N2 virus subtype infected in MDCK cells assessed as inhibition of virus induced cytopathicity by visual scoring of CPE; format: functional, organism-based

Structure (SMILES): CCCCCCCCCCCCCCCC(=O)n1c(-c2ccc(S(=O)(=O)O)cc2)nc2ccccc21
- MBC (Escherichia coli): 12.5 µg/mL (≈ 24.4 µM)
- EC50 (Human alphaherpesvirus 1 [1]): > 100 µg/mL
- EC50 (Punta Toro virus): > 100 µg/mL
- EC50 (Coxsackievirus B4 [2]): > 100 µg/mL
- MFC (Aspergillus niger): > 50 µg/mL
- EC50 [3]: > 100 µg/mL
- MCC [4]: > 100 µg/mL
- MFC (Candida albicans): > 50 µg/mL
- MBC (Staphylococcus aureus): 6.25 µg/mL (≈ 12.2 µM)
- MCC [5]: > 100 µg/mL
- MCC [6]: > 100 µg/mL
- MBC (Bacillus subtilis): 12.5 µg/mL (≈ 24.4 µM)
- EC50 (Influenza A virus [7]): > 100 µg/mL
- EC50 [8]: > 100 µg/mL
- EC50 [9]: > 100 µg/mL
- EC50 (Coxsackievirus B4 [10]): > 100 µg/mL
- EC50 (Vaccinia virus): > 100 µg/mL
- EC50 (Coxsackievirus B4 [11]): > 100 µg/mL
- EC50 (Human respirovirus 3): > 100 µg/mL
- CC50 (MDCK): > 100 µg/mL
- MCC [12]: > 100 µg/mL
- EC50 [13]: > 100 µg/mL
- EC50 (Sindbis virus): > 100 µg/mL
- EC50 (Felid alphaherpesvirus 1): > 100 µg/mL
- EC50 (Influenza B virus [14]): > 100 µg/mL
- CC50 [15]: > 100 µg/mL
- EC50 (Feline coronavirus): > 100 µg/mL
- EC50 [16]: > 100 µg/mL
- EC50 (Human alphaherpesvirus 2): > 100 µg/mL
- EC50 [17]: > 100 µg/mL
- CC50 (HeLa): > 100 µg/mL
- EC50 (Human alphaherpesvirus 1 [18]): > 100 µg/mL
- EC50 (Influenza B virus [19]): > 100 µg/mL
- EC50 (Influenza A virus [20]): > 100 µg/mL

Structure (SMILES): C/C=C/C(=O)n1c(-c2ccc(S(=O)(=O)O)cc2)nc2ccccc21
- MBC (Escherichia coli): 12.5 µg/mL (≈ 36.5 µM)
- EC50 (Human alphaherpesvirus 1 [1]): > 100 µg/mL
- EC50 (Punta Toro virus): > 100 µg/mL
- EC50 (Coxsackievirus B4 [2]): > 100 µg/mL
- MFC (Aspergillus niger): > 50 µg/mL
- EC50 [3]: > 100 µg/mL
- MCC [4]: > 100 µg/mL
- MFC (Candida albicans): > 50 µg/mL
- MBC (Staphylococcus aureus): 12.5 µg/mL (≈ 36.5 µM)
- MCC [5]: > 100 µg/mL
- MCC [6]: > 100 µg/mL
- MBC (Bacillus subtilis): 50 µg/mL (≈ 146 µM)
- EC50 (Influenza A virus [7]): > 100 µg/mL
- EC50 [8]: > 100 µg/mL
- EC50 [9]: > 100 µg/mL
- EC50 (Coxsackievirus B4 [10]): > 100 µg/mL
- EC50 (Vaccinia virus): > 100 µg/mL
- EC50 (Coxsackievirus B4 [11]): > 100 µg/mL
- EC50 (Human respirovirus 3): > 100 µg/mL
- CC50 (MDCK): > 100 µg/mL
- MCC [12]: > 100 µg/mL
- EC50 [13]: > 100 µg/mL
- EC50 (Sindbis virus): > 100 µg/mL
- EC50 (Felid alphaherpesvirus 1): > 100 µg/mL
- EC50 (Influenza B virus [14]): > 100 µg/mL
- CC50 [15]: > 100 µg/mL
- EC50 (Feline coronavirus): > 100 µg/mL
- EC50 [16]: > 100 µg/mL
- EC50 (Human alphaherpesvirus 2): > 100 µg/mL
- EC50 [17]: > 100 µg/mL
- CC50 (HeLa): > 100 µg/mL
- EC50 (Human alphaherpesvirus 1 [18]): > 100 µg/mL
- EC50 (Influenza B virus [19]): > 100 µg/mL
- EC50 (Influenza A virus [20]): > 100 µg/mL
